Data published in ChEMBL document CHEMBL1139460 (J Med Chem, 2005).
Calls of active or inactive are those of the source. The calls are words filed in the database; no cut-off is given here.

Experiments:
[1] = target: T1, GABA-A receptor; alpha-2/beta-3/gamma-2 (Homo sapiens, UniProt P18507+P28472+P47869); assay: Displacement of [3H]Ro 15-1788 from human recombinant GABAA alpha-2-beta-3-gamma-2 receptor expressed in L(tk-) cells; type: cell-based
T1 sequence (P18507 whole entry): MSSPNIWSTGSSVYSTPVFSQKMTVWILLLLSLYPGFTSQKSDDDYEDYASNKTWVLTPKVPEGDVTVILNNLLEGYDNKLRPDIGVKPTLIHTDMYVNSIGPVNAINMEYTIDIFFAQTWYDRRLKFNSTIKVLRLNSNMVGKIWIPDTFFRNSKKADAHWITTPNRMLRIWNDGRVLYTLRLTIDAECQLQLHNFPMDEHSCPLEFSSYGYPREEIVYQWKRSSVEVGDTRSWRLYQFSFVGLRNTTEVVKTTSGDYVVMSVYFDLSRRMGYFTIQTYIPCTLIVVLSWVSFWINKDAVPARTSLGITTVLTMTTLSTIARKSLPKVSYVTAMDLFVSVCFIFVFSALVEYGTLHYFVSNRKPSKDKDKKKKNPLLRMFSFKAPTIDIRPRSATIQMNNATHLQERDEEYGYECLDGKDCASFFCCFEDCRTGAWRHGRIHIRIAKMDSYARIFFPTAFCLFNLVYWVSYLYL
T1 sequence (P28472 whole entry): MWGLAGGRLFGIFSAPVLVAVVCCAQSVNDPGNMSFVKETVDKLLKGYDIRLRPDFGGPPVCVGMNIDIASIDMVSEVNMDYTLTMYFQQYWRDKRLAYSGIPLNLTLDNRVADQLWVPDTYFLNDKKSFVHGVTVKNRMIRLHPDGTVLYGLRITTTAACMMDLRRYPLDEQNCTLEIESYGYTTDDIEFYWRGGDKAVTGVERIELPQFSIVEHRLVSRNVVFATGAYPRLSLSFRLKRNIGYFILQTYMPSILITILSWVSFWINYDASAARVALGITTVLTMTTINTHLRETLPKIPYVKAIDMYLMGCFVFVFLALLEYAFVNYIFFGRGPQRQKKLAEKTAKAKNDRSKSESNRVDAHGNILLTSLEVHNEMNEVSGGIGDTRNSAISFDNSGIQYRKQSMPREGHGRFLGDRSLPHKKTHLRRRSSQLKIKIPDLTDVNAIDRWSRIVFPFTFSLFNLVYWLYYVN
T1 sequence (P47869 whole entry): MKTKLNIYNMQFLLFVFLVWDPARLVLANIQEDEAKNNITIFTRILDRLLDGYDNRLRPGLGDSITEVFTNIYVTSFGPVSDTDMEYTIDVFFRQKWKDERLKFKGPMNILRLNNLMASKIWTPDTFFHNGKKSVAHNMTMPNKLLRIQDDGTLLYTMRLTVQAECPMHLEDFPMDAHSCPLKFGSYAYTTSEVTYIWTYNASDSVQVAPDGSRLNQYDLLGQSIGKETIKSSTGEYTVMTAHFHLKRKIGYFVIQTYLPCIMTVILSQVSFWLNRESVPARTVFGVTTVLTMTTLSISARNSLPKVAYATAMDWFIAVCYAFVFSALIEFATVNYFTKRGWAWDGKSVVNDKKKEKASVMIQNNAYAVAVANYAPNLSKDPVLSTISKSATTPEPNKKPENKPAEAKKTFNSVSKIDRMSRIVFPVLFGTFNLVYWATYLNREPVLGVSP

[2] = target: T2, GABA-A receptor; alpha-1/beta-3/gamma-2 (Homo sapiens) (UniProt P14867+P18507+P28472); assay: Efficacy at human recombinant GABAA alpha-1-beta-3-gamma-2 receptor expressed in Xenopus laevis oocytes by two electrode voltage clamp method relative to GABA; type: cell-based; conditions: Oocyte
[3] = target: T3, GABA-A receptor; alpha-1/beta-3/gamma-2 (Homo sapiens, UniProt P14867+P18507+P28472); assay: Displacement of [3H]Ro 15-1788 from human recombinant GABAA alpha-1-beta-3-gamma-2 receptor expressed in L(tk-) cells; type: cell-based
T3 sequence (P14867 whole entry): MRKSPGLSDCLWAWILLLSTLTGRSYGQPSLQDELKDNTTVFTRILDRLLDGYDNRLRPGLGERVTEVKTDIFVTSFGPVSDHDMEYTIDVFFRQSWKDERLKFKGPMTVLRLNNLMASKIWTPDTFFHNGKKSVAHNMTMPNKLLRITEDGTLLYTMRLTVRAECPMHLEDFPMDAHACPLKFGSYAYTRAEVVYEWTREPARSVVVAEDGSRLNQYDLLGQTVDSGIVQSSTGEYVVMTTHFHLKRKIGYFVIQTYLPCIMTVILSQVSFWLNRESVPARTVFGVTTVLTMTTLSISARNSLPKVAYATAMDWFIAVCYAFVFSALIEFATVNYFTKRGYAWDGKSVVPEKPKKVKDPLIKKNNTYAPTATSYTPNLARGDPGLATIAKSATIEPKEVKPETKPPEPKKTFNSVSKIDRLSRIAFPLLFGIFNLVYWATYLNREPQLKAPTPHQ
T3 sequence (P18507 whole entry): T1 sequence (P18507 whole entry)
T3 sequence (P28472 whole entry): T1 sequence (P28472 whole entry)

[4] = target: T4, GABA-A receptor; alpha-3/beta-3/gamma-2 (Homo sapiens) (UniProt P18507+P28472+P34903); assay: Efficacy at human recombinant GABAA alpha-3-beta-3-gamma-2 receptor expressed in Xenopus laevis oocytes by two electrode voltage clamp method relative to GABA; type: cell-based; conditions: Oocyte
[5] = target: T5, GABA-A receptor; alpha-3/beta-3/gamma-2 (Homo sapiens, UniProt P18507+P28472+P34903); assay: Displacement of [3H]Ro 15-1788 from human recombinant GABAA alpha-3-beta-3-gamma-2 receptor expressed in L(tk-) cells; type: cell-based
T5 sequence (P18507 whole entry): T1 sequence (P18507 whole entry)
T5 sequence (P28472 whole entry): T1 sequence (P28472 whole entry)
T5 sequence (P34903 whole entry): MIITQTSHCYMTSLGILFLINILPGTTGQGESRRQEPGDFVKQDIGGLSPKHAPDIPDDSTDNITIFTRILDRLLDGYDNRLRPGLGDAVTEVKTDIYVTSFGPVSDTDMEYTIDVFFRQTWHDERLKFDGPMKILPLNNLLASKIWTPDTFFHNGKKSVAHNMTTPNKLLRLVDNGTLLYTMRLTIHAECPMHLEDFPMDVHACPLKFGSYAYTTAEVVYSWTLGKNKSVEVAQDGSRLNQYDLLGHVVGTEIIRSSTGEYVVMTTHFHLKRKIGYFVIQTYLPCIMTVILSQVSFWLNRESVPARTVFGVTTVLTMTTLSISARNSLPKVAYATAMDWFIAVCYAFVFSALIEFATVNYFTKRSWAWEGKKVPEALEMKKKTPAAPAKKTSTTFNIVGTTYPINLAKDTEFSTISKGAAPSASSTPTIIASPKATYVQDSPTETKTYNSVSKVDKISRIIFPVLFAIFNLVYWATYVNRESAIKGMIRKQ

[6] = target: T6, GABA-A receptor; alpha-2/beta-3/gamma-2 (Homo sapiens) (UniProt P18507+P28472+P47869); assay: Efficacy at human recombinant GABAA alpha-2-beta-3-gamma-2 receptor expressed in Xenopus laevis oocytes by two electrode voltage clamp method relative to GABA; type: cell-based; conditions: Oocyte
In short: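 Human α2β3γ2 GABA-A receptors were transiently expressed in Xenopus oocytes and recorded by two-electrode voltage clamp. […] Efficacy is the percent modulation of the submaximal GABA EC20 ion current.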

[7] = tested on: Rattus norvegicus; assay: Anxiolytic effect in rat at 3 mg/kg, po by anxiety assay; type: functional, organism-based; design: dose 3 mg/kg
[8] = Half life in dog; type: ADME, organism-based, Canis lupus familiaris; conditions: in vivo
[9] = Half life in rat; type: ADME, organism-based; conditions: in vivo
[10] = tested on: Mus musculus; assay: Receptor occupancy in vivo by displacement of [3H]Ro 15-1788 binding from GABAA receptor in orally dosed Swiss Webster mouse; type: functional; conditions: po, read-out: ID50 (the source's name)
[11] = Bioavailability in dog; type: ADME, organism-based, Canis lupus familiaris; conditions: in vivo
[12] = tested on: Rattus norvegicus; assay: Sedative effect in orally dosed rat at by chain-pulling assay; type: functional, organism-based
[13] = tested on: Rattus norvegicus; assay: Anxiolytic effect in rat at 1 mg/kg, po by anxiolytic assay; type: functional, organism-based; design: dose 1 mg/kg
[14] = tested on: Rattus norvegicus; assay: Receptor occupancy at GABAA receptor in rat at 30 mg/kg, po; type: functional
[15] = tested on: Rattus norvegicus; assay: Receptor occupancy at GABAA receptor in rat at 1 mg/kg, po; type: functional
[16] = Bioavailability in rat; type: ADME, organism-based; conditions: in vivo
[17] = tested on: Rattus norvegicus; assay: Receptor occupancy at GABAA receptor in rat at 3 mg/kg, po; type: functional
[18] = target: T2, GABA-A receptor; alpha-1/beta-3/gamma-2 (Homo sapiens); assay: Efficacy at human recombinant GABAA alpha-1-beta-3-gamma-2 receptor expressed in L(tk-) cells by two electrode voltage clamp method relative to GABA; type: cell-based
In short: (§1)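 Receptors stably expressed in L(tk-) fibroblasts; percent modulation of the submaximal (EC20) GABA response, multiple drug concentrations assessed.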

[19] = target: T4, GABA-A receptor; alpha-3/beta-3/gamma-2 (Homo sapiens); assay: Efficacy at human recombinant GABAA alpha-3-beta-3-gamma-2 receptor expressed in L(tk-) cells by two electrode voltage clamp method relative to GABA; type: cell-based; in short: as §1
[20] = target: T6, GABA-A receptor; alpha-2/beta-3/gamma-2 (Homo sapiens); assay: Efficacy at human recombinant GABAA alpha-2-beta-3-gamma-2 receptor expressed in L(tk-) cells by two electrode voltage clamp method relative to GABA; type: cell-based; in short: as §1

Row | SMILES | Ki [1] [nM] | Efficacy [2] [%] | Ki [3] [nM] | Efficacy [4] [%] | Ki [5] [nM] | Efficacy [6] [%] | Efficacy [18] [%] | Efficacy [19] [%] | further results
1 | c1ccc(-c2cc3nnc(-c4ccccc4)n3nc2OCc2ccccn2)cc1 | 2.9 | 80 | 1.1 | 77 | 1.8 |  |  |  | 
2 | Cn1ncnc1COc1nn2c(-c3ccccc3)nnc2cc1-c1ccccc1 | 2.6 | 94 | 0.78 | 115 | 1.2 |  |  |  | 
3 | Cc1ccc(-c2nc3ccc(C)cn3c2CC(=O)N(C)C)cc1 |  | 160 |  |  |  | 123 |  |  | 
4 | CCn1ncnc1COc1nn2c(-c3ccccc3F)nnc2cc1C(C)(C)C [MK-0777] | 0.31 |  | 0.27 |  | 0.2 |  |  |  | Activity [7]: Active; half-life [8]: 1.5 h; half-life [9]: 1.4 h; ED50 [10]: 0.42 mg/kg; bioavailability [11]: 53%; Activity [12]: inactive; Activity [13]: Active; Activity [14]: 99%; Activity [15]: 70%; bioavailability [16]: 35%; Activity [17]: 88%
5 | CN1C(=O)CN=C(c2ccccc2)c2cc(Cl)ccc21 |  |  |  |  |  | 115 |  |  | 
6 | Cn1ncnc1COc1nn2c(-c3ccccc3)nnc2cc1C(C)(C)C |  |  | 0.36 |  | 0.14 |  | 0 | 34 | 
7 | Cn1ncnc1COc1nn2c(-c3ccccc3)nnc2cc1C1CCCCC1 | 14 | 65 | 6.2 | 109 | 4.8 |  |  |  | 
8 | Cn1ncnc1COc1nn2c(-c3ccccc3)nnc2cc1C1CCC1 | 0.25 |  | 0.23 |  | 0.17 |  | 27 | 72 | Efficacy [20]: 41%
9 | c1ccc(-c2nnc3c4c(c(OCc5ccccn5)nn23)C2CCC4CC2)cc1 |  | 51 |  | 38 | 12 | 23 |  |  | 
10 | Cn1ncnc1COc1nn2c(-c3ccccc3)nnc2cc1C1CCCC1 | 0.73 |  | 0.38 |  | 0.34 |  | 47 | 63 | 
